Results taken from ChEMBL document CHEMBL4145607, “Tamarixetin Exhibits Anti-inflammatory Activity and Prevents Bacterial Sepsis by Increasing IL-10 Production” (J Nat Prod, 2018).
The source made the active and inactive calls. No cut-off for these calls is given here.

Columns and labels:
BMDC [1] = assay: Inhibition of LPS-induced immune response in C57BL/6 mouse BMDC assessed as reduction in IL-12p70 secretion up to 25 uM pretreated for 30 mins followed by LPS-challenge measured after 6 hrs by ELISA; format: functional, cell-based
Outline: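 Mouse BMDCs (female C57BL/6 bone marrow, GM-CSF-derived, ≥90% CD11c+ on day 7) pretreated 30 min with graded compound concentrations, then stimulated with LPS 50 ng/mL for 6 h. Supernatant TNF-α, IL-6, IL-10 and IL-12p70 quantified by sandwich ELISA. Mean ± SEM vs LPS-only cells; experiments repeated at least three times.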

BMDC [2] = assay: Inhibition of LPS-induced immune response in C57BL/6 mouse BMDC assessed as reduction in IL-6 secretion at 25 uM treated 6 hrs post LPS-challenge measured after 60 to 120 mins by ELISA; format: functional, cell-based
Outline: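 Bone marrow DCs from 6-week-old female C57BL/6 mice, RBC-lysed, cultured in RPMI-1640/10% FBS with 10 ng/mL rmGM-CSF, 37 °C, 5% CO2. Cells given LPS 50 ng/mL for 6 h, then 25 μM compound added for 30, 60, 90 or 120 min. Supernatant TNF-α, IL-6, IL-10, IL-12p70 measured by sandwich ELISA. Mean ± SEM, compared with LPS-only DCs.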

BMDC [3] = assay: Increase in microRNA146a expression in LPS-induced C57BL/6 mouse BMDC at 25 uM pretreated for 30 mins followed by LPS-challenge measured after 6 hrs by qRT-PCR analysis; format: functional, cell-based
Outline: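 Total RNA was extracted from BMDCs with TRIzol and reverse transcribed. miR-146a, miR-155 and miR-187 were quantified by real-time qPCR with gene-specific primers.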

Mus musculus [4] = assay: Antiinflammatory activity in Balb/c mouse model of LPS-induced endotoxemia assessed as reduction in serum AST level at 1 mg/kg, ip pretreated for 1 hr followed by LPS-challenge measured after 12 hrs by ELISA; format: functional, organism-based
Outline: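 In BALB/c mice, 1 mg·kg−1 i.p. was given 1 h before LPS 10 mg·kg−1 i.p. After 12 h, serum AST, ALT and BUN were measured by ELISA. Means ± SEM.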

BMDC [5] = assay: Inhibition of Escherichia coli DH5alpha infection-induced immune response in C57BL/6 mouse BMDC assessed as reduction in TNFalpha secretion at 25 uM pretreated for 30 mins followed by Escherichia coli DH5alpha infection for 6 hrs by ELISA; format: functional, cell-based
Outline: (§1)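 C57BL/6 BMDCs received 25 μM compound and E. coli DH5α, 3 × 10^6 CFU·mL−1. Schedules were: compound 30 min before a 6 h infection; co-addition for 6 h; or compound for 30, 60, 90 or 120 min plus 6 h infection. Supernatant TNF-α, IL-6, IL-10 and IL-12p70 were measured by ELISA. At least three experiments in triplicate.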

BMDC [6] = assay: Inhibition of Escherichia coli DH5alpha infection-induced immune response in C57BL/6 mouse BMDC assessed as reduction in IL-12p70 secretion at 25 uM pretreated for 30 mins followed by Escherichia coli DH5alpha infection for 6 hrs by ELISA; format: functional, cell-based; outline: as §1
Mus musculus [7] = assay: Antiseptic activity in Balb/c mouse model of Escherichia coli K1 infection-induced sepsis assessed as increase in survival rate at 1 mg/kg, ip pretreated for 1 hr followed by Escherichia coli K1 infection measured up to 20 hrs relative to control; format: functional
Mus musculus [8] = assay: Antiseptic activity in Balb/c mouse model of Escherichia coli K1 infection-induced sepsis assessed as increase in serum IL10 level at 1 mg/kg, ip pretreated for 1 hr followed by Escherichia coli K1 infection measured after 2 hrs by ELISA; format: functional, organism-based
Outline: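 BALB/c mice received 1 mg·kg−1 i.p. 1 h before i.p. E. coli K1 RS218, 1 × 10^6 CFU per mouse. Serum was collected at 2 h, and TNF-α, IL-6 and IL-10 were quantified by sandwich ELISA. Means ± SEM.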

Mus musculus [9] = assay: Antiinflammatory activity in Balb/c mouse model of LPS-induced endotoxemia assessed as increase in IL10 producing dendritic cells in splenocyte at 1 mg/kg, ip pretreated for 1 hr followed by LPS-challenge measured after 12 hrs by flow cytometric analysis; format: functional, organism-based
Mus musculus [10] = assay: Antiseptic activity in Balb/c mouse model of Escherichia coli K1 infection-induced sepsis assessed as reduction in bacterial count in lungs at 1 mg/kg, ip pretreated for 1 hr followed by Escherichia coli K1 infection measured after 12 hrs; format: functional, organism-based
Outline: (§2)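 Pretreatment was 1 mg·kg−1 i.p. 1 h before i.p. E. coli K1 (1 × 10^6 CFU per mouse) in BALB/c mice. At 12 h, lungs, liver and kidneys were homogenized in PBS and diluted 1:1000. 10 μL was plated on LB agar, incubated 24 h at 37 °C, and colonies counted.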

Mus musculus [11] = assay: Antiseptic activity in Balb/c mouse model of Escherichia coli K1 infection-induced sepsis assessed as reduction in bacterial count in kidneys at 1 mg/kg, ip pretreated for 1 hr followed by Escherichia coli K1 infection measured after 12 hrs; format: functional, organism-based; outline: as §2
Mus musculus [12] = assay: Antiseptic activity in Balb/c mouse model of Escherichia coli K1 infection-induced sepsis assessed as reduction in serum endotoxin level at 1 mg/kg, ip pretreated for 1 hr followed by Escherichia coli K1 infection measured after 12 hrs by chromogenic assay; format: functional, organism-based
Outline: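 BALB/c mice dosed i.p. 1 h before i.p. E. coli K1 (1 × 10^6 CFU per mouse), sera taken at 12 h. Serum diluted 10-fold in endotoxin-free PBS, LAL chromogenic end-point assay; background subtracted, quantified against E. coli endotoxin standard, reported as EU·mL−1.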

Mus musculus [13] = assay: Antiseptic activity in Balb/c mouse model of Escherichia coli K1 infection-induced sepsis assessed as increase in survival rate at 1 mg/kg, ip pretreated for 1 hr followed by Escherichia coli K1 infection measured over 72 hrs relative to control; format: functional
Outline: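 BALB/c mice dosed i.p. 1 h before i.p. E. coli K1 strain RS218 (O18:K1:H7) challenge, 1 × 10^7 CFU per mouse, diluted in LB broth; n = 10; survival monitored over 72 h.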

For COc1ccc(-c2oc3cc(O)cc(O)c3c(=O)c2O)cc1O [TAMARIXETIN], the inhibition (BMDC [1]) was “Active”, the inhibition (BMDC [2]) was “inactive” and the Activity (BMDC [3]) was “Active”. For the same compound, the Activity (Mus musculus [4]) was “Active”, the inhibition (BMDC [5]) was “Active” and the inhibition (BMDC [6]) was “Active”. The Activity (Mus musculus [7]) was 60%, the Activity (Mus musculus [8]) was “Active” and the Activity (Mus musculus [9]) was “Active”. For the same compound, the Activity (Mus musculus [10]) was “Active”, the Activity (Mus musculus [11]) was “Active” and the Activity (Mus musculus [12]) was “Active”. The Activity (Mus musculus [13]) was 80%.
